Source: ChEMBL document CHEMBL1126078, “Benzodiazepine receptor affinity and interaction of some N-(indol-3-ylglyoxylyl)amine derivatives” (J Med Chem, 1992)
Activity calls are given as the source filed them. No cut-off for these calls is given here.

Columns and labels:
[1] = molecular target: T1, GABA-A receptor; anion channel (Bos taurus) (UniProt P10063+P08220+P20237+P08219+P10064+P22300); experiment: In vitro inhibition of specific binding of [3H]flunitrazepam to benzodiazepine receptor in bovine cerebral cortex membrane at a concentration of 10 uM.; type: cell membranes
How it was run: (§1)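 Bovine cortex membranes (sucrose homogenate, 50 000g pellet, frozen and washed to remove endogenous GABA) in 50 mM Tris-HCl pH 7.4; 0.4 mg protein incubated 90 min at 0 °C with 0.2 nM [3H]flunitrazepam, filtered, counted. Nonspecific binding with 10 μM diazepam. Single test concentration 10 μM, or 1 μM where insoluble; mean ± SEM of five determinations.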

[2] = molecular target: GABA-A receptor; anion channel; experiment: (§2) In vitro inhibition of [3H]flunitrazepam binding to GABA-A benzodiazepine receptor of bovine cerebral cortical membranes at 10 uM; design: species or system Bos taurus; how it was run: as §1
[3] = molecular target: T1, GABA-A receptor; anion channel (Bos taurus); experiment: Relative binding to GABA-A receptor in the presence and absence of GABA (GABA shift), Ki(-GABA)/Ki(+GABA); type: protein-complex assay
How it was run: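 Same [3H]flunitrazepam (0.2 nM, 0 °C, 90 min) binding with GABA-depleted washed bovine cortical membranes. IC50 from log-probit analysis of 6–8 concentrations in triplicate, measured with and without 10 μM GABA; Ki by Cheng–Prusoff (Kd 1.8 nM). Ratio = Ki without GABA / Ki with GABA; Ki means ± SEM of three determinations.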

[4] = molecular target: T1, GABA-A receptor; anion channel (Bos taurus); experiment: as §2; how it was run: as §1
Mus musculus [5] = experiment: In vivo ip dose to induce convulsions in mice treated with subconvulsant PTZ (40 mg/kg); type: functional
How it was run: (§3)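 Groups of 10 mice given graded doses ip (0.1 mL) suspended in 1% carboxymethylcellulose vehicle, or vehicle alone; PTZ given 30 min later at 80 mg/kg (anticonvulsant test) or 40 mg/kg subconvulsant (proconvulsant test). Proconvulsant value: dose inducing convulsions in 50% of mice. Highest dose tested 250 mg/kg.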

Mus musculus [6] = experiment: Anticonvulsant activity in mice on ip dose before 80 mg/kg of PTZ (NE=no effect); type: functional, organism-based; design: dose 80 mg/kg; how it was run: as §3
Mus musculus [7] = experiment: In vivo ip dose to antagonize Diazepam (2.5 mg/kg) anticonvulsant effect in mice treated with 80 mg/kg PTZ; type: functional; settings: route intraperitoneal
How it was run: (§4)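 Groups of 10 mice received diazepam 2.5 mg/kg ip, then 10 min later graded ip doses of compound or vehicle; PTZ 80 mg/kg given 15 min after compound. Value: dose antagonizing diazepam's anticonvulsant effect in 50% of mice. Highest dose tested 250 mg/kg.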

Mus musculus [8] = experiment: In vivo ip dose to induce convulsions in mice treated with subconvulsant PTZ (40 mg/kg) (NE=no effect); type: functional, organism-based; how it was run: as §3
Mus musculus [9] = experiment: In vivo ip dose to antagonize Diazepam (2.5 mg/kg) anticonvulsant effect in mice treated with 80 mg/kg PTZ (NE=no effect); type: functional, organism-based; design: dose 80 mg/kg; how it was run: as §4
[10] = molecular target: T1, GABA-A receptor; anion channel (Bos taurus); experiment: In vitro inhibition of [3H]flunitrazepam binding to GABA-A benzodiazepine receptor of bovine cerebral cortical membranes at 1 uM; how it was run: as §1

SMILES: O=C(NCCc1c[nH]c2ccccc12)C(=O)c1c[nH]c2ccc([N+](=O)[O-])cc12
- inhibition [1]: 90%
- Ki [2]: 350 nM
- Ratio [3]: 0.65

SMILES: Cn1cc(C(=O)C(=O)NCCc2ccc(Cl)cc2)c2ccccc21
- inhibition [4]: 25%

SMILES: Cn1cc(C(=O)C(=O)NCCc2c[nH]c3ccccc23)c2ccccc21
- inhibition [1]: 39%

SMILES: COc1cccc(CCNC(=O)C(=O)c2c[nH]c3ccccc23)c1
- inhibition [1]: 97%
- Ki [2]: 85 nM
- Ratio [3]: 1.2

SMILES: O=C(NCCc1ccc(O)c(O)c1)C(=O)c1c[nH]c2ccc([N+](=O)[O-])cc12
- ED50 (Mus musculus [5]): 100 mg/kg
- Activity (Mus musculus [6]): inactive
- ED50 (Mus musculus [7]): 75 mg/kg
- inhibition [4]: 100%
- Ki [2]: 280 nM
- Ratio [3]: 0.64

SMILES: O=C(NCCc1ccc(O)cc1)C(=O)c1c[nH]c2ccccc12
- inhibition [1]: 82%
- Ki [2]: 2400 nM
- Ratio [3]: 0.7

SMILES: O=C(NCCc1ccc(O)cc1)C(=O)c1c[nH]c2ccc(Br)cc12
- inhibition [1]: 75%
- Ki [2]: 2300 nM
- Ratio [3]: 0.8

SMILES: O=C(NCCc1ccc(O)c(O)c1)C(=O)c1c[nH]c2ccc(Br)cc12
- inhibition [4]: 85%
- Ki [2]: 1200 nM
- Ratio [3]: 0.7

SMILES: COc1ccc(CCNC(=O)C(=O)c2c[nH]c3ccc([N+](=O)[O-])cc23)cc1
- inhibition [1]: 32%

SMILES: O=C(NCCc1c[nH]c2ccccc12)C(=O)c1c[nH]c2ccc(Br)cc12
- inhibition [1]: 62%

SMILES: O=C(NCCc1ccc(O)cc1)C(=O)c1c[nH]c2ccc(Cl)cc12
- inhibition [1]: 83%
- Ki [2]: 2200 nM
- Ratio [3]: 0.8

SMILES: COc1ccc(CCNC(=O)C(=O)c2c[nH]c3ccc([N+](=O)[O-])cc23)cc1OC
- Ratio [3]: 1

SMILES: O=C(NCCc1ccccc1)C(=O)c1c[nH]c2ccccc12
- ED50 (Mus musculus [8]): inactive
- ED50 (Mus musculus [9]): inactive
- Activity (Mus musculus [6]): inactive
- inhibition [1]: 94%
- Ki [2]: 380 nM
- Ratio [3]: 1.3

SMILES: CN1C(=O)CN=C(c2ccccc2)c2cc(Cl)ccc21 [DIAZEPAM]
- Ki [2]: 10 nM
- Ratio [3]: 1.7

SMILES: COc1cccc(CCNC(=O)C(=O)c2c[nH]c3ccc([N+](=O)[O-])cc23)c1
- inhibition [1]: 25%

SMILES: O=C(NCCc1ccc(Cl)cc1)C(=O)c1c[nH]c2ccccc12
- Ki [2]: 340 nM
- Ratio [3]: 1.2

SMILES: O=C(NCCc1ccc(Cl)cc1)C(=O)c1c[nH]c2ccc(Cl)cc12
- inhibition [1]: 4%

SMILES: O=C(NCCc1ccc(O)cc1)C(=O)c1c[nH]c2ccc([N+](=O)[O-])cc12
- ED50 (Mus musculus [5]): 75 mg/kg
- Activity (Mus musculus [6]): inactive
- ED50 (Mus musculus [7]): 50 mg/kg
- inhibition [1]: 100%
- Ki [2]: 350 nM
- Ratio [3]: 0.7

SMILES: Cn1cc(C(=O)C(=O)NCCc2ccc(O)cc2)c2ccccc21
- inhibition [1]: 58%

SMILES: COc1ccc(CCNC(=O)C(=O)c2cn(C)c3ccccc23)cc1OC
- inhibition [1]: 51%

SMILES: COc1ccc(CCNC(=O)C(=O)c2c[nH]c3ccccc23)cc1
- ED50 (Mus musculus [8]): inactive
- ED50 (Mus musculus [9]): inactive
- Activity (Mus musculus [6]): inactive
- inhibition [1]: 97%
- Ki [2]: 90 nM
- Ratio [3]: 1.3

SMILES: O=C(NCCc1ccccc1)C(=O)c1c[nH]c2ccc([N+](=O)[O-])cc12
- inhibition [10]: 39%

SMILES: CCOC(=O)c1ncn2c1CN(C)C(=O)c1cc(F)ccc1-2 [FLUMAZENIL]
- Ki [2]: 0.38 nM
- Ratio [3]: 1

SMILES: O=C(NCCc1c[nH]c2ccccc12)C(=O)c1c[nH]c2ccccc12
- inhibition [1]: 83%
- Ki [2]: 1500 nM
- Ratio [3]: 1

SMILES: O=C(NCCc1c[nH]c2ccccc12)C(=O)c1c[nH]c2ccc(Cl)cc12
- inhibition [1]: 70%

SMILES: O=C(NCCc1ccc(O)c(O)c1)C(=O)c1c[nH]c2ccccc12
- inhibition [4]: 68%
- Ki [2]: 4200 nM
- Ratio [3]: 0.92

SMILES: O=C(NCCc1ccc(Cl)cc1)C(=O)c1c[nH]c2ccc([N+](=O)[O-])cc12
- inhibition [1]: 0%

SMILES: Cn1cc(C(=O)C(=O)NCCc2ccc(O)c(O)c2)c2ccccc21
- inhibition [4]: 17%

SMILES: COc1ccc(CCNC(=O)C(=O)c2cn(C)c3ccccc23)cc1
- inhibition [1]: 67%

SMILES: Cn1cc(C(=O)C(=O)NCCc2ccccc2)c2ccccc21
- inhibition [1]: 42%

SMILES: O=C(NCCc1ccccc1)C(=O)c1c[nH]c2ccc(Cl)cc12
- inhibition [1]: 25%

SMILES: COc1ccc(CCNC(=O)C(=O)c2c[nH]c3ccc(Cl)cc23)cc1OC
- inhibition [1]: 94%
- Ki [2]: 700 nM
- Ratio [3]: 1.3

SMILES: O=C(NCCc1ccc(O)c(O)c1)C(=O)c1c[nH]c2ccc(Cl)cc12
- inhibition [4]: 90%
- Ki [2]: 1000 nM
- Ratio [3]: 0.52

SMILES: COc1ccc(CCNC(=O)C(=O)c2c[nH]c3ccccc23)cc1OC
- inhibition [1]: 96%
- Ki [2]: 510 nM
- Ratio [3]: 1.3
